{"data": "Measurements from different studies", "PFF0160c": "Dihydroorotate dehydrogenase (quinone), mitochondrial (PFF0160c, Plasmodium falciparum, UniProt Q08210)", "HTR2A": "5-hydroxytryptamine receptor 2A (HTR2A, Homo sapiens, UniProt P28223)"}
{"Compound": "Cn1nc2c(=O)n(C3CC3)cnc2c1[C@](O)(c1ccc(C(F)(F)F)c(C#N)c1)C(F)(F)F", "target": "PFF0160c", "test": "enzyme activity, inhibitor", "IC50 [µM]": 0.0126}
{"Compound": "Oc1ccc(C2=CCN(CC3CC34CC4)CC2)cc1 (stereo not shown)", "target": "HTR2A", "test": "calcium signal, antagonist", "IC50 [µM]": 6.23}
{"Compound": "COC(=O)c1cc(N(C)C(=O)c2ccn3ncc(-c4ccc(C(=O)O)cc4)c3c2)ccc1Cl", "target": "Serine/threonine-protein kinase WNK1 (WNK1, Homo sapiens, UniProt Q9H4A3)", "test": "enzyme activity, inhibitor", "IC50 [µM]": "> 30"}
{"Compound": "CCn1cnc2c([C@@](O)(CC)c3ccc(C(F)(F)F)nc3)n(C)nc2c1=O", "target": "PFF0160c", "test": "enzyme activity, inhibitor", "IC50 [µM]": 0.056}
{"Compound": "Cc1nc(Nc2ccc(CC(=O)O)cc2)nc(Nc2ccc(F)c(C(F)(F)F)c2)c1C", "target": "cGMP-specific 3',5'-cyclic phosphodiesterase (PDE5A, Homo sapiens, UniProt O76074)", "test": "enzyme activity, inhibitor, FP", "IC50 [µM]": "~1.5"}
{"Compound": "Cn1nc2c(=O)n(C3CC3)ccc2c1[C@](O)(c1ccc(C(F)(F)F)c(C#N)c1)C1CC1", "target": "PFF0160c", "test": "enzyme activity, inhibitor", "IC50 [µM]": 0.02}
{"Compound": "CC(C)N(CCc1c[nH]c2cccc(OC(=O)CCCC(=O)O)c12)C(C)C", "target": "HTR2A", "test": "ligand displacement, radioligand", "IC50 [µM]": 5.7}
{"Compound": "CNC(=O)c1ccc(-c2cnn3ccc(C(=O)N(C)c4ccc(Cl)c(C(=O)O)c4)cc23)cc1", "target": "Thromboxane A2 receptor (TBXA2R, Homo sapiens, UniProt P21731)", "test": "cell-free assay", "IC50 [µM]": "> 30"}
{"Compound": "COc1ccc(COCCN(C)C(C)Cc2ccc(O)cc2)cc1 (stereo not shown)", "target": "HTR2A", "test": "calcium signal, antagonist", "IC50 [µM]": 16.9}
{"Compound": "Cn1nccc1[C@]1(CNC(=O)c2ccc(F)c(F)c2-c2ccc(C(F)(F)F)cc2)NC(=O)NC1=O", "target": "Mucosa-associated lymphoid tissue lymphoma translocation protein 1 (MALT1, Homo sapiens, UniProt Q9UDY8)", "test": "enzyme activity, inhibitor", "IC50 [µM]": "> 100"}
